This is an account of results in ChEMBL document CHEMBL1123442 (J Med Chem, 1986).

SMILES strings stand for the structures. pIC50: −log10 of the molar value. The source made the active and inactive calls. The rule behind the calls is not given here.

By pIC50 is commonly meant the negative decadic logarithm of the IC50, by convention in mol/L. Low readings indicate a large IC50, high ones a small IC50.

For assay [1], the system named is P388. Description: In vivo for antitumor activity against P388 leukemia. In kind it is functional, Mus musculus. A digest of the protocol:
(§1)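 Mice given 10^6 P388 leukemia cells intraperitoneally, then drug intraperitoneally in 0.1 mL 30% v/v ethanol-water on days 1, 5 and 9. D50 (mg/kg per day giving 50% ILS) read from dose-response graph. ILS at optimal dose versus untreated controls. Long-term survival counted at 30 days.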

For a further assay, the system named is poly[d(A-T)]. In words: Binding constant relative to amsacrine (Δlog K) for DNA binding by ethidium bromide displacement. The note with it: Bos taurus.
The next assay deals with HCT-8. In words: In vitro for cytotoxicity against human colon tumor cells (HCT-8) in culture. In kind it is functional, cell-based.
For assay [2], the system named is Lewis lung carcinoma cell line. In words: In vivo for antitumor activity against Lewis lung carcinoma. In kind it is functional, Mus musculus. A digest of the protocol: (§2)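 Mice inoculated intravenously with 10^6 Lewis lung carcinoma cells, then drug intraperitoneally in 0.1 mL 30% v/v ethanol-water on days 5, 9 and 13. D50 (mg/kg per day for 50% ILS) taken from dose-response graph. ILS at optimal dose versus untreated tumor-bearing controls. Survivors counted at 40 days.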

For a further assay, the system named is L1210. In words: In vitro for cytotoxicity against murine leukemia cells (L1210). In kind it is functional, cell-based. The settings on record: Mus musculus.
For assay [3], the system named is Lewis lung carcinoma cell line. In words: Evaluated in vivo for antitumor activity against Lewis lung carcinoma; g denotes ILS of 50% could not be reached at any dose level. Format: functional, organism-based. The settings on record: Mus musculus. In a few lines:
as §2

Assay [4] has as its system P388. In words: In vivo for antitumor activity against P388 leukemia. Format: functional, Mus musculus. In a few lines: as §1
Assay [5] relates to Lewis lung carcinoma cell line. In words: Evaluated in vivo for antitumor activity against Lewis lung carcinoma; i denotes Inactive. Format: functional, organism-based. The settings on record: Mus musculus. A digest of the protocol:
as §2

Assay [6] deals with Lewis lung carcinoma cell line. In words: Evaluated in vivo for antitumor activity against Lewis lung carcinoma. In kind it is functional, Mus musculus. A digest of the protocol:
as §2

Regarding `CNc1cc(NS(C)(=O)=O)ccc1Nc1c2ccccc2nc2cc(C)ccc12`, the OD (in the assay on P388 [1]; in assay [2]) was 8.9 mg/kg in each case. The Δlog K in the assay on poly[d(A-T)] is 6.71. Moreover, the pIC50 with HCT-8 is 7.23; in the assay with L1210 it was 7.72. Also, the ILSmax is reported as 41% in assay [2] and 88% in the assay with P388 [4]. The figures for the D50 entry (in assay [3]; in the assay on P388 [4]) were “ILS of 50% could not be reached” and 3.5 mg/kg, respectively.

Turning to `CNc1cc(NS(C)(=O)=O)ccc1Nc1c2ccccc2nc2ccc(C)cc12`, the OD (with P388 [1]; in assay [2]) was 100 mg/kg throughout. The Δlog K with poly[d(A-T)] is 5.89. For the same compound, the pIC50 with HCT-8 was 5.77; in the assay on L1210, 6.26. In addition, the values for the ILSmax (in assay [2]; in the assay on P388 [4]) were 200% and 8%, respectively. Moreover, the D50 entry in assay [3] is “ILS of 50% could not be reached”; with P388 [4], 55 mg/kg.

As to `CNc1ccc2c(Nc3ccc(NS(C)(=O)=O)cc3NC)c3ccccc3nc2c1`, the OD (in the assay with P388 [1]; in [2]) was 2.6 mg/kg each time. This compound gave a Δlog K with poly[d(A-T)] of 7.53. Also, the pIC50 was 6.09 with HCT-8 and 8.24 with L1210. Besides, the D50 result in assay [3] was “ILS of 50% could not be reached”; in the assay on P388 [4] it was 0.2 mg/kg. Moreover, in the assay on P388 [4], the ILSmax turned out to be 208%. For the same compound, the ILSmax entry in assay [5] is “inactive”.

For the compound `COc1cc(NS(C)(=O)=O)ccc1Nc1c2ccccc2nc2ccccc12` [AMSACRINE], the D50 entry in assay [3] is on record as “ILS of 50% could not be reached”.

For the compound `CNc1cc(NS(C)(=O)=O)ccc1Nc1c2ccccc2nc2cc(I)ccc12`, the figures for the OD (in the assay with P388 [1]; in assay [2]) were 45 mg/kg and 30 mg/kg, respectively. Further, the Δlog K in the assay on poly[d(A-T)] is 6.42. Besides, the values for the pIC50 with HCT-8 and in the assay with L1210 were 7.10 and 7.54, respectively. Besides, the D50 result in assay [3] was “ILS of 50% could not be reached”; with P388 [4], 10 mg/kg. For the same compound, in the assay on P388 [4], the ILSmax is listed as 70%. The ILS max result in assay [5] is “inactive”.

For `CNC(=O)c1cccc2c(Nc3ccc(NS(C)(=O)=O)cc3NC)c3ccc(Cl)cc3nc12`, the OD in the assay with P388 [1] turned out to be 45 mg/kg; in assay [2], 30 mg/kg. The compound also showed a Δlog K with poly[d(A-T)] of 6.79. Besides, the pIC50 is 5.72 in the assay with HCT-8 and 6.96 in the assay on L1210. In addition, the values for the D50 result (in assay [3]; in the assay on P388 [4]) were “ILS of 50% could not be reached” and 30 mg/kg, respectively. This compound also returned an ILSmax with P388 [4] of 61%. For the same compound, the ILSmax entry in assay [5] was “inactive”.

Turning to `CNc1cc(NS(C)(=O)=O)ccc1Nc1c2ccccc2nc2cc(NC(=O)OC)ccc12`, the OD came to 13.3 mg/kg in the assay on P388 [1] and 8.9 mg/kg in [2]. Besides, in the assay with poly[d(A-T)], the Δlog K was 7.21. Moreover, the pIC50 with HCT-8 was 6.15; in the assay on L1210 it was 7.12. The D50 result is “ILS of 50% could not be reached” in [3] and 1.5 mg/kg with P388 [4]. In the assay on P388 [4], the ILSmax was 135%. In addition, in [5], the ILSmax result was “inactive”.

Regarding `CNc1cc(NS(C)(=O)=O)ccc1Nc1c2ccccc2nc2cc([N+](=O)[O-])ccc12`, the OD with P388 [1] came out at 5.9 mg/kg; in [2], 8.9 mg/kg. In addition, the Δlog K in the assay on poly[d(A-T)] turned out to be 6.72. The pIC50 with HCT-8 was 6.85; in the assay with L1210 it was 6.96. The D50 result in assay [3] was “ILS of 50% could not be reached”; with P388 [4], 3 mg/kg. For the same compound, the ILSmax in the assay on P388 [4] was 70%. Besides, the ILSmax entry in [5] was “inactive”.

`CNc1cc(NS(C)(=O)=O)ccc1Nc1c2ccccc2nc2c(C(N)=O)cccc12`: the OD in the assay with P388 [1] stood at 45 mg/kg; in [2], 30 mg/kg. In the assay on poly[d(A-T)], this compound gave a Δlog K of 6.28. Moreover, the pIC50 in the assay with HCT-8 is 5.55; in the assay with L1210 it was 6.25. The figures for the D50 result (in assay [3]; in the assay on P388 [4]) were “ILS of 50% could not be reached” and 25 mg/kg, respectively. The compound also returned an ILSmax in the assay on P388 [4] of 109%. Moreover, in [5], the ILSmax result is “inactive”.

For `CNc1cc(NS(C)(=O)=O)ccc1Nc1c2ccccc2nc2c(C(=O)NCC(N)=O)cccc12`, the OD is 68 mg/kg with P388 [1] and 45 mg/kg in assay [2]. The same compound registered a Δlog K in the assay with poly[d(A-T)] of 5.57. Further, the pIC50 in the assay with HCT-8 is under 6.98; with L1210, 5.46. Further, the D50 entry in [3] was “ILS of 50% could not be reached”; with P388 [4] it was 45 mg/kg. Also, in the assay on P388 [4], the ILSmax is on record as 87%. The ILSmax entry in assay [5] was “inactive”.

For `CNC(=O)c1cccc2c(Nc3ccc(NS(C)(=O)=O)cc3NC)c3cccc(OC)c3nc12`, the OD (in the assay on P388 [1]; in [2]) was 65 mg/kg in each case. In the assay on poly[d(A-T)], this compound had a Δlog K of 6.92. For the same compound, the pIC50 is under 6.00 with HCT-8 and 6.49 with L1210. Also, the ILSmax was found to be 34% in [2] and 148% with P388 [4]. In addition, the D50 entry in assay [3] was “ILS of 50% could not be reached”; in the assay on P388 [4], 30 mg/kg.

For the compound `CNc1cc(NS(C)(=O)=O)ccc1Nc1c2ccc(C)cc2nc2c(OC)cccc12`, the OD in the assay on P388 [1] is 13.3 mg/kg; in assay [2], 20 mg/kg. Also, the values for the pIC50 in the assay with HCT-8 and in the assay with L1210 were 7.15 and 7.19, respectively. The D50 came out at 10 mg/kg in assay [6] and 5.5 mg/kg with P388 [4]. In addition, the ILSmax in assay [2] was 194%; in the assay on P388 [4], 122%.

As for `CNc1cc(NS(C)(=O)=O)ccc1Nc1c2ccccc2nc2c(OC)cccc12`, the OD (in the assay with P388 [1]; in assay [2]) was 45 mg/kg each time. The pIC50 in the assay on HCT-8 is 6.85; in the assay with L1210, 6.89. The D50 in [6] came out at 19 mg/kg; in the assay with P388 [4] it was 5 mg/kg. Moreover, the ILSmax in assay [2] was determined as 153%; with P388 [4], 170%.

On to `CNc1cc(NS(C)(=O)=O)ccc1Nc1c2ccccc2nc2cc(Br)ccc12`, for which the OD in the assay with P388 [1] was found to be 66 mg/kg; in assay [2] it was 20 mg/kg. For the same compound, in the assay with poly[d(A-T)], the Δlog K was 6.99. Also, the figures for the pIC50 in the assay on HCT-8 and in the assay on L1210 were 6.85 and 7.42, respectively. For the same compound, the ILSmax in assay [2] was found to be 49%; with P388 [4] it was 136%. The D50 result in assay [3] is “ILS of 50% could not be reached”; with P388 [4], 5 mg/kg.

Regarding `CNc1cc(NS(C)(=O)=O)ccc1Nc1c2ccccc2nc2c1ccc1ccccc12`, the OD in the assay on P388 [1] was 45 mg/kg; in [2], 20 mg/kg. The compound further registered a Δlog K with poly[d(A-T)] of 7.46. Also, the pIC50 was 6.40 with HCT-8 and 6.72 in the assay on L1210. Moreover, the D50 result in [3] is “ILS of 50% could not be reached”; with P388 [4], 45 mg/kg. In the assay on P388 [4], this compound returned an ILSmax of 50%. In [5], the ILSmax result was “inactive”.

Regarding `CNc1cc(NS(C)(=O)=O)ccc1Nc1c2ccc(Br)cc2nc2c(C)cccc12`, the OD (in the assay on P388 [1]; in assay [2]) was 13.3 mg/kg each time. Besides, the Δlog K with poly[d(A-T)] is 7.27. In addition, the pIC50 is 7.31 in the assay with HCT-8 and 7.68 in the assay on L1210. Besides, the figures for the ILSmax (in assay [2]; in the assay with P388 [4]) were 34% and 122%, respectively. For the same compound, the D50 result is “ILS of 50% could not be reached” in [3] and 7 mg/kg with P388 [4].
